Where “and” joins values, the source holds several entries; their conditions need not be identical. Identical values can stand only once. One block for each molecule: values may come before it. Where a SMILES comes first, the peptide text is derived from it. [ ]: non-standard residue; d: D form. The star is where a group is joined. X1 = O=[N+]([O-])c1cc([N+](=O)[O-])cc(*)c1; Farnesyl = CC(C)=CCC/C(C)=C/CC/C(C)=C/C*; 2Abz = Nc1ccccc1C(=O)O
Assays:
Assay type in all cases: cell membranes
[1] = biological target: T1, CAAX prenyl protease 2 (Saccharomyces cerevisiae S288c) (UniProt Q03530); assay: (§1) Binding affinity to Rce1p in yeast membranes assessed as reduction in binding affinity at 0.75 uM after 30 mins by Western blotting in presence of 50 uM of (3S,6S,9S,12S,15S,18R,21S,24S,27S)-3,9,15-tris(4-aminobutyl)-24-sec-butyl-21-(4-(3,5-dinitrophenylamino)butyl)-12-((S)-1-hydroxyethyl)-6-(hydroxymethyl)-22-imino-27-(2-(methylthio)ethyl)-1,4,7,10,13,16,19,25-octaoxo-1-phenyl-18-(((2E,6E)-3,7,11-trimethyldodeca-2,6,10-trienylthio)methyl)-2,5,8,11,14,17,20,23,26-nonaazaoctacosan-28-oic acid; set-up: scale not given: the % may be the effect or the level left
T1 sequence (whole entry): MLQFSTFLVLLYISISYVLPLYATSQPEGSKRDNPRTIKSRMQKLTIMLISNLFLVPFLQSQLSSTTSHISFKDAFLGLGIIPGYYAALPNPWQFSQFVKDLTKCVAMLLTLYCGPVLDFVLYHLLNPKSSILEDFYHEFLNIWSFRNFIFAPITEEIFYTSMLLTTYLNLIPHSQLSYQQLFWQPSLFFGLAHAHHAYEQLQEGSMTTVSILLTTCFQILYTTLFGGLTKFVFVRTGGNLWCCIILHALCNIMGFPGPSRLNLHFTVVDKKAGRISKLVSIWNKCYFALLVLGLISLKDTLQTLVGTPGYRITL
Outline: (§2)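 Competition photolabelling: Rce1p-containing yeast membranes (0.25 μg/μL) with biotinylated benzophenone probe (0.75 μM) in 100 mM Hepes, 5 mM MgCl2, pH 7.5. Farnesylated competitor peptide added at 50 or 100 μM. UV photolysis 30 min at 4 °C, then streptavidin pull-down and anti-HA Western blot. Band intensities quantified by densitometry relative to the no-competitor reaction.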

[2] = biological target: T1, CAAX prenyl protease 2 (Saccharomyces cerevisiae S288c); assay: as §1, with “100” for “50”; set-up: scale not given: the % may be the effect or the level left; outline: as §2
[3] = substrate: CC[C@H](C)[C@H](NC(=O)[C@H](CCCCNc1cc([N+](=O)[O-])cc([N+](=O)[O-])c1)NC(=O)[C@H](CSC/C=C(\C)COCc1cccc(C(=O)c2ccccc2)c1)NC(=O)[C@H](CCCCN)NC(=O)[C@@H](NC(=O)[C@H](CCCCN)NC(=O)[C@H](CO)NC(=O)[C@H](CCCCN)NC(=O)c1ccccc1N)[C@@H](C)O)C(=O)N[C@@H](CCSC)C(=O)O; assay: (§3) Activity of Rce1p in yeast membranes assessed as enzyme-mediated Ca1a2X proteolysis measured every 30 to 60 seconds for 1 hr by spectrofluorimetric assay; conditions: Saccharomyces cerevisiae
[4] = substrate: CC[C@H](C)[C@H](NC(=O)[C@H](CCCCNc1cc([N+](=O)[O-])cc([N+](=O)[O-])c1)NC(=O)[C@H](CSC/C=C(\C)CC/C=C(\C)CCC=C(C)C)NC(=O)[C@H](CCCCN)NC(=O)[C@@H](NC(=O)[C@H](CCCCN)NC(=O)[C@H](CO)NC(=O)[C@H](CCCCN)NC(=O)c1ccccc1N)[C@@H](C)O)C(=O)N[C@@H](CCSC)C(=O)O; assay: as §3; conditions: Saccharomyces cerevisiae
[5] = substrate: CC[C@H](C)[C@H](NC(=O)[C@H](CCCCNc1cc([N+](=O)[O-])cc([N+](=O)[O-])c1)NC(=O)[C@H](CSC/C=C(\C)COCc1cccc(C(=O)c2ccccc2)c1)NC(=O)[C@H](CCCCN)NC(=O)[C@@H](NC(=O)[C@H](CCCCN)NC(=O)[C@H](CO)NC(=O)[C@H](CCCCN)NC(=O)c1ccccc1N)[C@@H](C)O)C(=O)N[C@@H](CCSC)C(=O)O; assay: Activity of Rce1p in yeast membranes assessed as enzyme-mediated Ca1a2X proteolysis per mg of protein measured every 30 to 60 seconds for 1 hr by spectrofluorimetric assay; conditions: Saccharomyces cerevisiae

Activity [1]: 60% | Activity [2]: 31%
Molecule: CC[C@H](C)[C@H](NC(=O)[C@H](CCCCNc1cc([N+](=O)[O-])cc([N+](=O)[O-])c1)NC(=O)[C@H](CSC/C=C(\C)CC/C=C(\C)CCC=C(C)C)NC(=O)[C@H](CCCCN)NC(=O)[C@@H](NC(=O)[C@H](CCCCN)NC(=O)[C@H](CO)NC(=O)[C@H](CCCCN)NC(=O)c1ccccc1N)[C@@H](C)O)C(=O)N[C@@H](CCSC)C(=O)O (H-[2Abz]KSKTKC(Farnesyl)K(X1)IM-OH)

B1: CAAX prenyl protease 2 (Saccharomyces cerevisiae S288c), Q03530 (protein)
chain: T1 sequence (whole entry)
Km [3]: 1.9 µM | Km [4]: 6.4 µM and 4 µM | Vmax [5]: 0.093 nmol/min/mg

Reference: ChEMBL document CHEMBL1250459, “Photoaffinity labeling of Ras converting enzyme 1 (Rce1p) using a benzophenone-containing peptide substrate” (Bioorg Med Chem, 2010)
